Measured values: PMC5477238 (Clinical cancer research : an official journal of the …, 2016)

Legend:
HUVEC cells = conditions: at 1 μmol/L; cited from earlier work
LC-2/ad cells = assay: Apoptosis assay; format: cell-based, human; conditions: 24-hour incubation
In short: (§1)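 Cells kept in F-12K or RPMI with 10% (vol/vol) FBS at 37°C in humidified 5% CO2. They were split into 10-cm dishes and, 24 hours later, exposed to a range of test compound concentrations for 24 hours. Lysates were prepared in RIPA buffer. Cleaved caspase-3 and cleaved PARP were detected by standard Western blotting.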

TT cells = assay: Apoptosis assay; format: cell-based, human; conditions: 24-hour incubation
In short: as §1

[1] = system: LC-2/ad cells (CCDC6-RET); assay: Cell viability assay; format: cell-based; conditions: Homo sapiens, 72 h, read-out: IC50 (cell viability)
[2] = system: phospho-RET, phospho-PLCγ, phospho-ERK, phospho-MEK in LC-2/ad cells; assay: Western blot of RET pathway phosphorylation; format: cell-based, human; conditions: 50 nmol/L to 5 μmol/L, 2 hours
TT cells (RET C634W) = assay: Cell viability assay; format: cell-based; conditions: Homo sapiens, 96 h, read-out: IC50 (cell viability)
[3] = system: RET-rearranged lung cancers; conditions: cited from earlier work

Row | Compound | growth inhibitory activity toward HUVEC cells (HUVEC cells) | apoptosis (cleaved caspase-3 and cleaved PARP) (LC-2/ad cells) | apoptosis (cleaved caspase-3 and cleaved PARP) (TT cells) | IC50 [1] | ERK and MEK phosphorylation [2] | IC50 (TT cells (RET C634W)) | patients requiring a dose reduction due to drug-related toxicities ([3]; phase II study) | overall response rate ([3]; phase II trial)
1 | COc1cc2ncnc(Oc3cccc(NC(=O)Nc4cc(C(C)(C)C(F)(F)F)on4)c3)c2cc1OC.Cl [RXDX-105, 1-(3-(6,7-dimethoxyquinazolin-4-yloxy)phenyl)-3-(5-(1,1,1-trifluoro-2-methylpropan-2-yl)isoxazol-3-yl)urea hydrochloride] | no growth inhibitory activity | induced apoptosis | no cleavage of caspase-3 and PARP | – | – | – | – | –
2 | CCc1cc2c(cc1N1CCC(N3CCOCC3)CC1)C(C)(C)c1[nH]c3cc(C#N)ccc3c1C2=O [alectinib] | – | induced apoptosis | no cleavage of caspase-3 and PARP was seen in the TT cells, except for the higher doses of alectinib | 204 nM | neither RXDX-105 nor alectinib treatment showed detectable change | 90 nM | – | –
3 | COc1cc2nccc(Oc3ccc(NC(=O)C4(C(=O)Nc5ccc(F)cc5)CC4)cc3)c2cc1OC [cabozantinib] | – | induced apoptosis | no cleavage of caspase-3 and PARP | 98 nM | able to decrease phospho-ERK and phospho-MEK at as low as 50 nmol/L | 77 nM | approximately two thirds | 28%
